Test [1] can be described thus: Modulation of Clk/sty pre-mRNA splicing in human STO cells assessed as concentration required to increase in mature Clk2 mRNA level by RT-PCR analysis. The class given is functional, cell-based. The note with it: in the assay text read “Clk1” for “Clk2”. The gist of the method: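 STO cells were treated for 4 h with compound added to the culture medium, with 0.05% DMSO as control. Total RNA was purified, and the Clk1/Sty splicing pattern was analysed by RT-PCR. Read-outs were the concentration for a 5-fold increase, the concentration for half-maximal generation of mature Clk1 mRNA, and the maximum fold increase over DMSO. Data are means of three independent experiments run in triplicate.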

Test [2] in a line: Modulation of Clk/sty pre-mRNA splicing in human STO cells assessed as concentration required to 5 fold increase in mature Clk1 mRNA level by RT-PCR analysis.
Test [3] can be described thus: Modulation of Clk/sty pre-mRNA splicing in human STO cells assessed as concentration required to increase in mature Clk1 mRNA level by RT-PCR analysis relative to control.
The target in test [4] is T1, Dual specificity tyrosine-phosphorylation-regulated kinase 1A (Homo sapiens, UniProt Q13627). Put plainly: Inhibition of recombinant Dyrk1A (unknown origin) using KKISGRLSPIMTEQ-NH2 peptide substrate. The gist of the method: (§1)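 Kinase activity was measured in a cell-free assay with recombinant enzyme and peptide substrate at 100 μM ATP. Values are reported as IC50.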

Test [5] concerns the target T2, Dual specificity tyrosine-phosphorylation-regulated kinase 1B (Homo sapiens, UniProt Q9Y463). Put plainly: Inhibition of recombinant Dyrk1B (unknown origin) using KKISGRLSPIMTEQ-NH2 peptide substrate.
Target sequence in this assay (Q9Y463 whole entry): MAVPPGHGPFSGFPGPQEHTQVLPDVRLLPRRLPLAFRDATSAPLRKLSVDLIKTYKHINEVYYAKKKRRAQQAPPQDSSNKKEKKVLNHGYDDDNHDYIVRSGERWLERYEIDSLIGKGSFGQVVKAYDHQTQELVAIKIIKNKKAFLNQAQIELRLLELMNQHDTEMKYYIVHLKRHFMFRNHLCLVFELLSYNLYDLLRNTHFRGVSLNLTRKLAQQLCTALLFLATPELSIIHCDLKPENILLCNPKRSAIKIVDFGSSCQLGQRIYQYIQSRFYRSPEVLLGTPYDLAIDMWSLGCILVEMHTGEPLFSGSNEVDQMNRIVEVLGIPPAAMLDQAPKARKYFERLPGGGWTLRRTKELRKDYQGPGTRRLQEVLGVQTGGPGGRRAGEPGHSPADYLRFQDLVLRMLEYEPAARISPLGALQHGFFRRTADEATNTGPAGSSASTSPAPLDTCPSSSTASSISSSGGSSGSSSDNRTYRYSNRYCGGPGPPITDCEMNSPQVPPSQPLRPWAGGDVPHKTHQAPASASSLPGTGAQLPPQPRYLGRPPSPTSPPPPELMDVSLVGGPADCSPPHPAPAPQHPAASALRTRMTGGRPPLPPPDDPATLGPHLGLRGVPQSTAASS
Test [6] deals with T3, Dual specificity tyrosine-phosphorylation-regulated kinase 2 (Homo sapiens) (UniProt Q92630).
T3 sequence (whole entry): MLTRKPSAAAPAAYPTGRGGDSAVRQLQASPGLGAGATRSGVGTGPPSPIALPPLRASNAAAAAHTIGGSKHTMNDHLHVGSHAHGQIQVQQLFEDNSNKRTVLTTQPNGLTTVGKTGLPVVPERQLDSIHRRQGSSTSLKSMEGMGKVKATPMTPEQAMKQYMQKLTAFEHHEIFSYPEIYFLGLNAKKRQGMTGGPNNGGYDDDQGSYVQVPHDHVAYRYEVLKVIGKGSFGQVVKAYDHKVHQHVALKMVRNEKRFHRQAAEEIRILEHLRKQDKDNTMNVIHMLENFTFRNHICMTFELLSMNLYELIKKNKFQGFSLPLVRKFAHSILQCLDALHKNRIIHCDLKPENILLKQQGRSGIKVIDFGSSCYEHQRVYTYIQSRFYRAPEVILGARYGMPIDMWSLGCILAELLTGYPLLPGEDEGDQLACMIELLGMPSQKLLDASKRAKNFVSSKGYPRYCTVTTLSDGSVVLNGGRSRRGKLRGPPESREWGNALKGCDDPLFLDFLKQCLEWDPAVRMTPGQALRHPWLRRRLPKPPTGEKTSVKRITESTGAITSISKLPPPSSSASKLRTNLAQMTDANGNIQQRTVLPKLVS
Put plainly: Inhibition of recombinant Dyrk2 (unknown origin) using KKISGRLSPIMTEQ-NH2 peptide substrate at 5 uM.

The target of test [7] is T4, Dual specificity protein kinase CLK1 (Homo sapiens, UniProt P49759). Put plainly: Inhibition of recombinant Clk1 (unknown origin) using GRSRSRSRSR peptide substrate. The gist of the method:
as §1
Target sequence in this assay (P49759 whole entry): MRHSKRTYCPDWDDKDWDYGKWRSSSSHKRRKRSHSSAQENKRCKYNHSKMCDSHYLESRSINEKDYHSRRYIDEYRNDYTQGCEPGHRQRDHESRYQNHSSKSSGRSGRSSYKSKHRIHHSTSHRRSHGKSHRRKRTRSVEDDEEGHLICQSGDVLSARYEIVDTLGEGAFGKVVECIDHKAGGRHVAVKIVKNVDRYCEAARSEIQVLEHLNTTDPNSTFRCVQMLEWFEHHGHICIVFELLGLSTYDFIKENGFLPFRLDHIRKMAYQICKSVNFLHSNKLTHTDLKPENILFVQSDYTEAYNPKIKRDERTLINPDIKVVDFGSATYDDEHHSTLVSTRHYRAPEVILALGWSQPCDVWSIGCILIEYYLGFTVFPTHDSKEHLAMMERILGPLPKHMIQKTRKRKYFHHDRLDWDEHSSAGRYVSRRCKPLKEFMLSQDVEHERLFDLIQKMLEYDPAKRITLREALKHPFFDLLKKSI

Test [8] has as its target Casein kinase II subunit alpha (Homo sapiens) (UniProt P68400). Put plainly: Inhibition of CK2alpha (unknown origin) at 5 uM.
The target of test [9] is T1, Dual specificity tyrosine-phosphorylation-regulated kinase 1A. Put plainly: Inhibition of recombinant Dyrk1A (unknown origin) using KKISGRLSPIMTEQ-NH2 peptide substrate at 5 uM.
For test [10], the target named is T2, Dual specificity tyrosine-phosphorylation-regulated kinase 1B. The test is described as follows: Inhibition of recombinant Dyrk1B (unknown origin) using KKISGRLSPIMTEQ-NH2 peptide substrate at 5 uM.
Target sequence in this assay (Q9Y463 whole entry, looked up): as the sequence (Q9Y463 whole entry) above
The target of test [11] is T4, Dual specificity protein kinase CLK1. The test is described as follows: Inhibition of recombinant Clk1 (unknown origin) using GRSRSRSRSR peptide substrate at 5 uM.
Target sequence in this assay (P49759 whole entry, looked up): as the sequence (P49759 whole entry) above
In test [12] the target is T5, 17-beta-hydroxysteroid dehydrogenase type 1 (Homo sapiens) (UniProt P14061).
T5 sequence (whole entry): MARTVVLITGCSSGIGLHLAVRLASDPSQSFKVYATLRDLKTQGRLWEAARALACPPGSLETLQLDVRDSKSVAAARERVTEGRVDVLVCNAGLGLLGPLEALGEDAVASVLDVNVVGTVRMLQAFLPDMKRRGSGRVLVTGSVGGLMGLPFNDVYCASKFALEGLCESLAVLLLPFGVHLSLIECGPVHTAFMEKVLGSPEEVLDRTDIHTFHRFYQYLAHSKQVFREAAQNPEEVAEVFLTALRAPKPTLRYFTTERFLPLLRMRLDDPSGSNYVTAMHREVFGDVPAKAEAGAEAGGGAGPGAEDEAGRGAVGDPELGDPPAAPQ
Put plainly: Inhibition of 17-betaHSD1 (unknown origin) at 5 uM.

The test system of a further test is STO. Put plainly: Modulation of pre-mRNA splicing in human STO cells assessed as increase in mature Clk1 mRNA production at 10 to 20 uM by RT-PCR analysis.
Test [13] is described as follows: Modulation of Clk/sty pre-mRNA splicing in human STO cells assessed as concentration required to increase in mature Clk1 mRNA level by RT-PCR analysis.
The target in test [14] is T6, 17-beta-hydroxysteroid dehydrogenase type 1 (Homo sapiens, UniProt P14061).
T6 sequence (P14061 whole entry): T5 sequence (whole entry)
Put plainly: Inhibition of 17-betaHSD1 (unknown origin).

This is an account of results in ChEMBL document CHEMBL3352729, “Hydroxybenzothiophene Ketones Are Efficient Pre-mRNA Splicing Modulators Due to Dual Inhibition of Dyrk1A and Clk1/4” (ACS Med Chem Lett, 2014).

Calls of active or inactive are those of the source. The rule behind the calls is not given here.

Sequence of Casein kinase II subunit alpha (Homo sapiens) (P68400 whole entry, looked up): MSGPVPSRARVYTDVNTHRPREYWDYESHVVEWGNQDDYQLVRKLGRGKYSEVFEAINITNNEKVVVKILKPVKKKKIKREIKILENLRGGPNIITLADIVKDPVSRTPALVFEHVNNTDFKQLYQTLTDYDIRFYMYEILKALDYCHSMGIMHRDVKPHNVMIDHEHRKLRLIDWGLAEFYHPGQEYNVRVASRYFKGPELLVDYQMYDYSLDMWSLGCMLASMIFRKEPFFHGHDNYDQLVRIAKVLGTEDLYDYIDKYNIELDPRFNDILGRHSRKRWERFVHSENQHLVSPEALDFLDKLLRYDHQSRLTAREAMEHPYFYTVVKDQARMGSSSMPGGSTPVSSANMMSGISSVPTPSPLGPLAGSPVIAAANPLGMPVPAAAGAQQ

Broadly, the EC50 is the concentration needed to bring the measured effect to its halfway point. `CCN1/C(=C/C(C)=O)Sc2ccc(OC)cc21`: the EC50 in test [1] was 6600 nM. The Activity in test [2] was determined as 3.1 µM. Further, the “fold change (FC)” value in test [3] was 17.

By IC50 is commonly meant the concentration at which inhibition is half-maximal. A word on the inhibition: it is the relative decrease from the control value, in per cent. As for `O=C(c1ccc(F)c(O)c1)c1cc2cc(O)ccc2s1`, the IC50 in test [4] was determined as 1200 nM; in test [5], 400 nM; in test [7], 300 nM. Further, the inhibition was determined as 27% in test [6] and 15% in [8].

Regarding `COc1cccc(C(=O)c2cc3cc(OC)ccc3s2)c1`, the inhibition in test [6] was -7%; in test [9], 10%; in test [10], 40%; in test [11], 47%.

As for `O=C(c1cc2cc(O)ccc2s1)c1cc(O)ccc1F`, the IC50 amounted to 2000 nM in [4], 400 nM in [5] and 50 nM in test [7]. For the same compound, the values for the inhibition in test [6] and in test [8] were 30% and 20%, respectively.

Consider `CC(=O)c1cc2cc(O)ccc2s1`, for which the IC50 in test [4] stood at 200 nM; in test [5], 100 nM; in test [7], 60 nM. For the same compound, the inhibition in [6] was found to be 46%; in [8], 9%. Further, the EC50 in test [1] stood at 8900 nM. The inhibition entry in test [12] was “inactive”. Further, the result in the test with STO was Active. Moreover, in [2], the Activity is 1.1 µM. For the same compound, the “fold change (FC)” value in [3] is given as 21.4.

With `O=C(c1ccc(O)cc1)c1cc2cc(O)ccc2o1`, the figures for the IC50 in [4], in test [5] and in [7] were 9700 nM, 1300 nM and 1000 nM, respectively. In addition, the figures for the inhibition in test [6] and in [8] were 38% and 17%, respectively.

Take `O=C(c1cccc(O)c1)c1cc2cc(O)ccc2[nH]1`: the 50% inhibitory concentration (IC50) in test [4] worked out at 15000 nM; in test [7] it was 2000 nM. In addition, the inhibition in test [6] amounted to 24%; in [8] it was 22%; in test [10], 41%.

As for `O=C(c1cccc(O)c1)c1cc2cc(O)ccc2o1`, the IC50 in test [4] was 3100 nM; in test [5] it was 6100 nM; in [7] it was 1900 nM. Also, the inhibition was found to be 34% in test [6] and 21% in [8].

In the case of `Cc1cc(C(=O)c2cc3cc(O)ccc3s2)ccc1O`, the IC50 in [4] is 11000 nM; in test [5], 7000 nM. Also, the inhibition in test [6] was determined as 8%; in test [11] it was 25%.

For the compound `O=C(c1cccc(O)c1)c1ccc2cc(O)ccc2c1`, the values for the IC50 in test [4], in test [5] and in test [7] were 2900 nM, 2300 nM and 1900 nM, respectively.

In the case of `O=C(c1cccc(O)c1)c1cc2ccccc2s1`, the IC50 in [4] came out at 42000 nM. Moreover, the inhibition was found to be 15% in test [6], 24% in test [8] and 6% in [10].

For `O=C(c1ccccc1)c1cc2cc(O)ccc2s1`, the half-maximal inhibitory concentration (IC50) in [4] was 2000 nM; in test [5], 1000 nM; in [7], 200 nM. The inhibition stood at 37% in test [6] and 13% in test [8].

As to `O=C(c1cccc(O)c1)c1cc2cc(O)ccc2s1`, the figures for the IC50 in [4], in test [5] and in test [7] were 400 nM, 200 nM and 100 nM, respectively. In addition, the inhibition stood at 49% in test [6] and 12% in [8]. For the same compound, the result in the test with STO was Active.

On to `O=C(c1ccc(O)cc1)c1cc2cc(O)ccc2s1`, for which the values for the IC50 in test [4], in [5] and in test [7] were 3400 nM, 800 nM and 300 nM, respectively. Further, the inhibition in [6] stood at 25%; in test [8], 33%.

In the case of `Cn1c(C(=O)c2cccc(O)c2)cc2cc(O)ccc21`, the figures for the IC50 in [4], in [5] and in [7] were 3400 nM, 2700 nM and 2100 nM, respectively. The inhibition in [6] is 25%; in [8], 31%.

`COc1ccc2sc(C(=O)N(C)OC)cc2c1`: the IC50 in test [4] stood at 900 nM; in [5], 1600 nM; in [7], 100 nM. The inhibition in [6] amounted to 41%. Further, the inhibition result in [12] is “inactive”. Also, the EC50 in test [13] stood at 2100 nM. For the same compound, the Activity in test [2] amounted to 2.4 µM. For the same compound, the “fold change (FC)” value in test [3] is reported as 8.1.

Take `Cc1ccc(C(=O)c2cc3cc(O)ccc3s2)cc1O`: the IC50 is 200 nM in test [4], 200 nM in test [5], 50 nM in test [7] and 195 nM in [14]. Moreover, the figures for the inhibition in test [6] and in test [8] were 50% and 10%, respectively. Also, the EC50 in test [1] is 1800 nM. Also, the result in the test with STO was Active. The Activity in test [2] turned out to be 1.9 µM. Moreover, the “fold change (FC)” value in [3] came out at 9.5.

Consider `N#Cc1cccc(C(=O)c2cc3cc(O)ccc3s2)c1`, for which the results for the IC50 in [4], in test [5] and in test [7] were 6000 nM, 2300 nM and 400 nM, respectively. Also, the inhibition in test [6] turned out to be 6%; in [8], 10%.
